Reference: ChEMBL document CHEMBL5661979, “Pharmacological inhibition of BMK1 suppresses tumor growth through promyelocytic leukemia protein” (Cancer Cell, 2010)

Assays:
[1] = target: Tyrosine-protein kinase ABL (Homo sapiens, UniProt P00519+P42684); assay: Inhibition of ABL1/2 in human HeLa cells lysate at 10 uM pre incubated for 15 mins followed by ATP acyl phosphate probe addition and measured after 10 mins by LC-MS/MS analysis relative to control; type: subcellular; settings: time 25.0 min
In short: (§1)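 HeLa cell lysates (5 mg/mL total protein) were preincubated with inhibitor at 0, 0.8, 2, 10 or 50 μM for 15 min. ATP or ADP acylphosphate probe was then added (5 μM final) for 10 min, and reactions were stopped with urea. Up to four fragment ions per kinase probe-peptide were quantified by targeted MS. % inhibition was taken relative to untreated lysate. Run in duplicate.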

[2] = target: T1, Non-receptor tyrosine-protein kinase TNK1 (Homo sapiens) (UniProt Q13470); assay: Inhibition of TNK1 (unknown origin) assessed as remaining activity at 10 uM by ATP-competition binding assay relative to control
T1 sequence (whole entry): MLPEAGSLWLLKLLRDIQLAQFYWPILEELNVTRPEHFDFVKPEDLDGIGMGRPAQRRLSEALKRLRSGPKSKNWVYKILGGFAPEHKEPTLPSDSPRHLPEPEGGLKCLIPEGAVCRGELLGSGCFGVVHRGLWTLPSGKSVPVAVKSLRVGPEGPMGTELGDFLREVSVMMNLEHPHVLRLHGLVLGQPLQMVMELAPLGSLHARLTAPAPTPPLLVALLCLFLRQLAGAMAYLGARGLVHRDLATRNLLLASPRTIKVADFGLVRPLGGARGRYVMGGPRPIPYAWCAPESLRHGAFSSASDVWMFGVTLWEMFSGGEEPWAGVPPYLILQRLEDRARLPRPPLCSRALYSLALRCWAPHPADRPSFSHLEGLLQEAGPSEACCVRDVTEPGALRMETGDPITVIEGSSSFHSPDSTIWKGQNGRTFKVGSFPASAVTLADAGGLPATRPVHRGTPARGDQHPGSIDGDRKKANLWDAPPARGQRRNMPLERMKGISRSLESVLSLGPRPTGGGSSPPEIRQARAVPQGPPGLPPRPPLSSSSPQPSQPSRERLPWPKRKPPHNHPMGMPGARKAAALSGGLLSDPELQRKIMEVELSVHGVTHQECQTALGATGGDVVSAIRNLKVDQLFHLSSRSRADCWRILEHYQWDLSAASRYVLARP

[3] = target: Tyrosine-protein kinase Fer (Homo sapiens, UniProt P16591); assay: Inhibition of FER in human HeLa cells lysate pre incubated for 15 mins followed by ATP acyl phosphate probe addition and measured after 10 mins by LC-MS/MS analysis; type: subcellular
[4] = target: Cyclin-dependent kinase 9 (Homo sapiens, UniProt P50750); assay: Inhibition of CDK9 in human HeLa cells lysate at 2 uM pre incubated for 15 mins followed by ATP acyl phosphate probe addition and measured after 10 mins by LC-MS/MS analysis relative to control; type: subcellular; settings: time 25.0 min
Chain of Cyclin-dependent kinase 9 (P50750 whole entry, the tested form may be a part): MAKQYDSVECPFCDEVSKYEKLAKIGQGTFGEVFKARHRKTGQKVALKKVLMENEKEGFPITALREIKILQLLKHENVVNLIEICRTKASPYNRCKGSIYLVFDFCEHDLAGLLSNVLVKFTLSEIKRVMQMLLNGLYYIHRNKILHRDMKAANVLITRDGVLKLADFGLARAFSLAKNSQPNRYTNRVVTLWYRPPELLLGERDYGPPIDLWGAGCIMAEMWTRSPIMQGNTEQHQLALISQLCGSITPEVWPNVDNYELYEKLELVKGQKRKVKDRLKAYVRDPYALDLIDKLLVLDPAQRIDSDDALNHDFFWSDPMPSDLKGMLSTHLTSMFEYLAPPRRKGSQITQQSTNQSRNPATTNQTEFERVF
In short: (§2)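 KiNativ profiling in HeLa lysate (5 mg/mL total protein). Lysate incubated 15 min with inhibitor at 50, 10, 2, 0.8 or 0 μM. ATP or ADP acylphosphate probe then added (5 μM final) and reacted 10 min. Reaction stopped with urea and analysed by targeted MS, using up to four fragment ions per kinase peptide-probe conjugate. % inhibition taken against untreated lysate. Run in duplicate.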

[5] = Inhibition of PCTAIRE2/ICK in human HeLa cells lysate at 2 uM pre incubated for 15 mins followed by ADP acyl phosphate probe addition and measured after 10 mins by LC-MS/MS analysis relative to control; settings: 25 min, condition cancer
[6] = Inhibition of NEK6/7 in human HeLa cells lysate at 10 uM pre incubated for 15 mins followed by ATP acyl phosphate probe addition and measured after 10 mins by LC-MS/MS analysis relative to control; settings: 25 min, condition cancer
[7] = target: Ephrin type-A receptor 2 (Homo sapiens, UniProt P29317); assay: Inhibition of EphA2 in human HeLa cells lysate pre incubated for 15 mins followed by ATP acyl phosphate probe addition and measured after 10 mins by LC-MS/MS analysis; type: subcellular
Chain of Ephrin type-A receptor 2 (P29317 whole entry): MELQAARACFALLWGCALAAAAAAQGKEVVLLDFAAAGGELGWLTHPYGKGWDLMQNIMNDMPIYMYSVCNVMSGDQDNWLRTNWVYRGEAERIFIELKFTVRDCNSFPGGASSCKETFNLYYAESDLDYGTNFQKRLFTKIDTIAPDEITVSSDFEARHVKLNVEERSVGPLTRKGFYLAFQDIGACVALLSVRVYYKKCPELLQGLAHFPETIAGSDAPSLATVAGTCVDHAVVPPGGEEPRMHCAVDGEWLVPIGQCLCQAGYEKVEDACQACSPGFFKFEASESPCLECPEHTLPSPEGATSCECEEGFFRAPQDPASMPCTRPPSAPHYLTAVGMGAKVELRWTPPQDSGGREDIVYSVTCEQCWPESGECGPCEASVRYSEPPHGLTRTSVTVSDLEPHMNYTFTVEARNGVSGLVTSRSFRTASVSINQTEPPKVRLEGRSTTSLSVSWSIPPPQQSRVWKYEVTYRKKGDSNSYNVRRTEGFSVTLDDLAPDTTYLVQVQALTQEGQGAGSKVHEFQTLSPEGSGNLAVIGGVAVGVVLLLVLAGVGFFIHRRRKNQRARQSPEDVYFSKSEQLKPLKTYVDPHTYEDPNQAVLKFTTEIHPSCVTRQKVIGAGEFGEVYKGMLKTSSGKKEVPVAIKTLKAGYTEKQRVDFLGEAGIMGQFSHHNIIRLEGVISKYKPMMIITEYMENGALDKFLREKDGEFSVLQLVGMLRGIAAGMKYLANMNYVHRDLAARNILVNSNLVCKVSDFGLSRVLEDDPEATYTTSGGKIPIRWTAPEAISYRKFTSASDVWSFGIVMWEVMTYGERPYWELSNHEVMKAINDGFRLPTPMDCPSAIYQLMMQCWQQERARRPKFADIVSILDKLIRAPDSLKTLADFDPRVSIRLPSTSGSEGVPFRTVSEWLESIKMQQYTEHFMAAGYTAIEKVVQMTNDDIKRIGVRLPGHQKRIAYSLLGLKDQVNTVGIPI

[8] = target: Mitogen-activated protein kinase 4 (Homo sapiens, UniProt P31152); assay: Inhibition of ERK4 in human HeLa cells lysate pre incubated for 15 mins followed by ATP acyl phosphate probe addition and measured after 10 mins by LC-MS/MS analysis; type: subcellular
Chain of Mitogen-activated protein kinase 4 (P31152 whole entry): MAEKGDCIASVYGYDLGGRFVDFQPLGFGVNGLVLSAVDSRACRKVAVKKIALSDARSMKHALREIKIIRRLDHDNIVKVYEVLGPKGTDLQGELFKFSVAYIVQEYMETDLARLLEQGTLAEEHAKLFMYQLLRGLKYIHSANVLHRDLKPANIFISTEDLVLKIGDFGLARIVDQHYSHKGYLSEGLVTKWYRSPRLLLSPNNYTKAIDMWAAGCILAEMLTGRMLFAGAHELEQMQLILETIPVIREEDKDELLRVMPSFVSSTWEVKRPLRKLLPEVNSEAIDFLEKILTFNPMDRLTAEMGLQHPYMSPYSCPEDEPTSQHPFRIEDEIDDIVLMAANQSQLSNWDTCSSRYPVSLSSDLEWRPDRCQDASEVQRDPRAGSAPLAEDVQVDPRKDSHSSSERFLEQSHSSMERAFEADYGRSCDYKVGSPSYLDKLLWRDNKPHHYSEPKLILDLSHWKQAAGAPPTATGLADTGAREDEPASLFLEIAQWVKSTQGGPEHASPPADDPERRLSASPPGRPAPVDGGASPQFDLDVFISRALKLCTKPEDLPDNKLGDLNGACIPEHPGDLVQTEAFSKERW

[9] = target: Calcium/calmodulin-dependent protein kinase kinase 1 (Homo sapiens, UniProt Q8N5S9); assay: Inhibition of CAMKK1 in human HeLa cells lysate at 50 uM pre incubated for 15 mins followed by ADP acyl phosphate probe addition and measured after 10 mins by LC-MS/MS analysis relative to control; type: subcellular; settings: time 25.0 min; in short: as §2
Chain of Calcium/calmodulin-dependent protein kinase kinase 1 (Q8N5S9 whole entry, looked up): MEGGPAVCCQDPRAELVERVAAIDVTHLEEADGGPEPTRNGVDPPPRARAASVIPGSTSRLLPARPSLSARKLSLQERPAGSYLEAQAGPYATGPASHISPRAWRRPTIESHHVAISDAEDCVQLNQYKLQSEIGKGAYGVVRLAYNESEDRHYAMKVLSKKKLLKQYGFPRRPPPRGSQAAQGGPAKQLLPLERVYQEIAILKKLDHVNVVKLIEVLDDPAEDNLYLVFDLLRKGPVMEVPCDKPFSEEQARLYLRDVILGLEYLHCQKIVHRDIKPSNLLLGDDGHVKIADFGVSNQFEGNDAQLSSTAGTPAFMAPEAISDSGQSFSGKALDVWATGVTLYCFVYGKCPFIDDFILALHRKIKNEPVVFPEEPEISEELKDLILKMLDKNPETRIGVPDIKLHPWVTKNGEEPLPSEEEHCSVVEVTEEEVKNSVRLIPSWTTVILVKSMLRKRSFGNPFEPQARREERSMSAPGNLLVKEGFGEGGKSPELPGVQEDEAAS

[10] = Inhibition of NEK6/7 in human HeLa cells lysate at 50 uM pre incubated for 15 mins followed by ADP acyl phosphate probe addition and measured after 10 mins by LC-MS/MS analysis relative to control; settings: 25 min, condition cancer
[11] = MRT in Sprague-Dawley rat at 1 mg/kg, iv measured up to 8 hrs by LC-MS/MS analysis; type: ADME, organism-based; settings: in vivo
[12] = target: Serine/threonine-protein kinase ULK2 (Homo sapiens, UniProt Q8IYT8); assay: Inhibition of ULK2 in human HeLa cells lysate pre incubated for 15 mins followed by ADP acyl phosphate probe addition and measured after 10 mins by LC-MS/MS analysis; type: subcellular
Chain of Serine/threonine-protein kinase ULK2 (Q8IYT8 whole entry): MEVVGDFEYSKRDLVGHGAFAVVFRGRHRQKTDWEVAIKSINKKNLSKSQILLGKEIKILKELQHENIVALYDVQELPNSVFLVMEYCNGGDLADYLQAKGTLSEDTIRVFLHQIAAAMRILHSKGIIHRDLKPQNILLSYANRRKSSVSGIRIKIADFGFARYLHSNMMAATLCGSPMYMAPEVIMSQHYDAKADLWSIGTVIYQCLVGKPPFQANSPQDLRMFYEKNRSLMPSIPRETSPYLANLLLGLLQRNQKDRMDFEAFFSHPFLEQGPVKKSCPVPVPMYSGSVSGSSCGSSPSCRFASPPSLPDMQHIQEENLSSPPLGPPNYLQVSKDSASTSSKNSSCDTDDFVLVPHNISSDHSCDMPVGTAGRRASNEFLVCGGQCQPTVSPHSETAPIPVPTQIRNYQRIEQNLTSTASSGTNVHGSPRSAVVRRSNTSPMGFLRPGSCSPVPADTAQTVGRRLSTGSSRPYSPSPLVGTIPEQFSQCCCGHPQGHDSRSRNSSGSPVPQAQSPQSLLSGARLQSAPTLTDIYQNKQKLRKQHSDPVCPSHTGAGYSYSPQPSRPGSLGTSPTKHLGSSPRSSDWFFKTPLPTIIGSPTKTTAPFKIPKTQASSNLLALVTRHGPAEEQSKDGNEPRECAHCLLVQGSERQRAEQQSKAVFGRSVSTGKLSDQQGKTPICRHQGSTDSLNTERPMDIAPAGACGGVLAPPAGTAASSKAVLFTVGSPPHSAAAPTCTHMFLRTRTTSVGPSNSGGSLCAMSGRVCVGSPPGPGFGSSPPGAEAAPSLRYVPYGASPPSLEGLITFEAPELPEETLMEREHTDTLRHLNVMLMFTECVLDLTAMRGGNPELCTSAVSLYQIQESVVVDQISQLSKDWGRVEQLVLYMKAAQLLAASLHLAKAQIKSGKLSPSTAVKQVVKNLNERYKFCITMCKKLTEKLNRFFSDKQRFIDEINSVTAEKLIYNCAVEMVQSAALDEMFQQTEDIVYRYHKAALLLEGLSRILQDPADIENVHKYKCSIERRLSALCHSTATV

[13] = target: Serine/threonine-protein kinase 10 (Homo sapiens, UniProt O94804); assay: Inhibition of LOK in human HeLa cells lysate pre incubated for 15 mins followed by ADP acyl phosphate probe addition and measured after 10 mins by LC-MS/MS analysis; type: subcellular
[14] = Inhibition of PCTAIRE2/3 in human HeLa cells lysate at 2 uM pre incubated for 15 mins followed by ADP acyl phosphate probe addition and measured after 10 mins by LC-MS/MS analysis relative to control; settings: 25 min, condition cancer
[15] = Inhibition of MST4/YSK1 in human HeLa cells lysate at 2 uM pre incubated for 15 mins followed by ADP acyl phosphate probe addition and measured after 10 mins by LC-MS/MS analysis relative to control; settings: 25 min, condition cancer
[16] = Inhibition of MSK1/2 domain 1 in human HeLa cells lysate at 10 uM pre incubated for 15 mins followed by ATP acyl phosphate probe addition and measured after 10 mins by LC-MS/MS analysis relative to control; settings: 25 min, condition cancer
[17] = target: Serine/threonine-protein kinase Nek7 (Homo sapiens, UniProt Q8TDX7); assay: Inhibition of NEK7 in human HeLa cells lysate at 2 uM pre incubated for 15 mins followed by ADP acyl phosphate probe addition and measured after 10 mins by LC-MS/MS analysis relative to control; type: subcellular; settings: time 25.0 min
Chain of Serine/threonine-protein kinase Nek7 (Q8TDX7 whole entry, looked up): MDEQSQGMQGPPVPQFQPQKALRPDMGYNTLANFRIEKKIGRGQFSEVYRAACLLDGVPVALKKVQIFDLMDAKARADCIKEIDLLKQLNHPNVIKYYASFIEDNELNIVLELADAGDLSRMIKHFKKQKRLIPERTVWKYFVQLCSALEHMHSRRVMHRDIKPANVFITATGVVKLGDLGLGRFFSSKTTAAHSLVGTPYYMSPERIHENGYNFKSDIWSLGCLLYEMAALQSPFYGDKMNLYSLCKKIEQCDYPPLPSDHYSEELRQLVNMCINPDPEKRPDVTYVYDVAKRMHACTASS

[18] = target: Protein kinase C iota type (Homo sapiens) (UniProt P41743); assay: Inhibition of PKCiota in human HeLa cells lysate at 2 uM pre incubated for 15 mins followed by ADP acyl phosphate probe addition and measured after 10 mins by LC-MS/MS analysis relative to control; type: subcellular; settings: time 25.0 min
[19] = target: AMPK alpha1/alpha2 (Homo sapiens, UniProt P54646+Q13131); assay: Inhibition of AMPKalpha1/2 in human HeLa cells lysate pre incubated for 15 mins followed by ADP acyl phosphate probe addition and measured after 10 mins by LC-MS/MS analysis; type: subcellular; in short: as §1
Chain of AMPK alpha1/alpha2 (P54646 whole entry): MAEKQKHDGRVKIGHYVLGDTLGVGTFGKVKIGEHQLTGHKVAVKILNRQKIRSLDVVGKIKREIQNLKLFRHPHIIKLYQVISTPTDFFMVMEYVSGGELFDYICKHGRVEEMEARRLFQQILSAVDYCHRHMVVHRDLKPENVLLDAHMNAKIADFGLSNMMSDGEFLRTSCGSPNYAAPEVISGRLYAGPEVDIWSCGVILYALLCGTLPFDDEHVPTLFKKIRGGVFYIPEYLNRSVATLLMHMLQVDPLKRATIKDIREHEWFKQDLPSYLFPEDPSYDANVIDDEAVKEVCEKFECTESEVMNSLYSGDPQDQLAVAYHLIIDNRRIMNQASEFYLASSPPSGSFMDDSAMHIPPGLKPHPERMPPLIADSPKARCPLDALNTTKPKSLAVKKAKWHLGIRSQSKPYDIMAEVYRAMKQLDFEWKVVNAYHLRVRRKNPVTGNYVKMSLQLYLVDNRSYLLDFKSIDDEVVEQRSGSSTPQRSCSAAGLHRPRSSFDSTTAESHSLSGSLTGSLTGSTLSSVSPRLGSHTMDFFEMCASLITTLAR
Chain of AMPK alpha1/alpha2 (Q13131 whole entry): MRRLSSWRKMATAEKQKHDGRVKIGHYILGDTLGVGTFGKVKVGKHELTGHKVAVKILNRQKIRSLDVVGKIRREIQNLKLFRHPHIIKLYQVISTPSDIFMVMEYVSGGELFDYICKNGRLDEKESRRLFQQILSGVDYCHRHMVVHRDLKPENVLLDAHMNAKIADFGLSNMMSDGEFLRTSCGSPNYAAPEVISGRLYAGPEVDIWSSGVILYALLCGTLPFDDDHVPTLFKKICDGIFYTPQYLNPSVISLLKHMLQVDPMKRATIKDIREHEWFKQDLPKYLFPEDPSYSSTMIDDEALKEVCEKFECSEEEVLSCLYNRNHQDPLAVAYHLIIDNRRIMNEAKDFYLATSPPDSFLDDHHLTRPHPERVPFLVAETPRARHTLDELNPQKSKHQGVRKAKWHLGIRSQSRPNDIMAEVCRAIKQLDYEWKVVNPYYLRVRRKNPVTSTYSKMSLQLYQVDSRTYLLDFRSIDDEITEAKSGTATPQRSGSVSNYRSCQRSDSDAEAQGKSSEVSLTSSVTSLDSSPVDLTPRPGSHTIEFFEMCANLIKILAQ

## CCOc1cc(N2CCC(O)CC2)ccc1Nc1ncc2c(n1)N(C)c1ccccc1C(=O)N2C
[1]
  inhibition: 1.7%
[2]
  Activity: 7.8%
[3]
  IC50: > 50 µM
[4]
  inhibition: 11.6%
[5]
  inhibition at 2 µM: 1.2%
[6]
  inhibition at 10 µM: -10.7%
[7]
  IC50: > 50 µM
[8]
  IC50: > 50 µM
[9]
  inhibition: 17%
[10]
  inhibition at 50 µM: 5.6%
[11]
  MRT: 2.2 h
[12]
  IC50: > 50 µM
[13]
  IC50: > 50 µM
[14]
  inhibition at 2 µM: 10.1%
[15]
  inhibition at 2 µM: 11.3%
[16]
  inhibition at 10 µM: -10.6%
[17]
  inhibition: 14.2%
[18]
  inhibition: 18.9%
[19]
  IC50: > 50 µM
